Test results reported in PMC11983213 (ACS Omega, 2025).
Values after ≈ are worked out from the molar mass of the structure shown.

Tests used:
gastric cancer cells = conditions: via PI3K/Akt/Snail pathway; cited from earlier work
breast cancer cells = conditions: cited from earlier work
[1] = tested on: MCF-7 breast cancer cell line; test: MTT cytotoxicity assay on MCF-7; format: cell-based; conditions: Homo sapiens, MCF7, 48 h
Summary of the method: (§1)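 Cells held in RPMI-1640 or DMEM with 2 mM L-glutamine, 1% penicillin/streptomycin and 10% FBS at 37 °C, 5% CO2. Seeded in triplicate at 5000 cells per well, then treated next day with test extract or compound. After 48 h exposure, MTT reagent added for 3 h and signal read at 570 nm. IC50 estimated from the viability data.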

[2] = tested on: MDA-MB-231 breast cancer cell line; test: MTT cytotoxicity assay on MDA-MB-231; format: cell-based; conditions: Homo sapiens, MDA-MB-231, 48 h
Summary of the method: as §1

[3] = tested on: HepG2 liver cancer cell line; test: MTT cytotoxicity assay on HepG2; format: cell-based; conditions: Homo sapiens, HepG2, 48 h
Summary of the method: as §1

HSF normal cell line = test: MTT cytotoxicity assay on HSF; format: cell-based; conditions: 48 h
Summary of the method: as §1

[4] = tested on: breast and colon cancer cells; conditions: cited from earlier work
[5] = tested on: protein tyrosine kinases v-src and pp60src; conditions: cited from earlier work
[6] = tested on: SPC-1-A, Bcap37, and HepG2 cancer cells; conditions: via the mitochondrial apoptotic pathway; cited from earlier work
[7] = tested on: breast and skin cancer cells; conditions: cancer versus normal cells; cited from earlier work
pancreatic cancer cells = conditions: by blocking NF-κB activation; cited from earlier work
breast and bone cancers = conditions: cited from earlier work

SMILES | IC50 [1] | IC50 [2] | IC50 [3] | IC50 (HSF normal cell line) | further results
COc1ccc(-c2cc(=O)c3c(O)cc(O)cc3o2)cc1 [acacetin] | – | – | – | – | effect on invasion, migration and TGF-β1-induced EMT (gastric cancer cells): prevented gastric cancer cells from invasively migrating and developing TGF-β1-induced epithelial-to-mesenchymal transition; induction of cell death (breast cancer cells): caused RIP1-dependent necroptotic death and prolonged ERK1/2 activation
COc1ccc2c(c1O)C(=O)c1ccccc1C2=O [2-methyl alizarin, 1-Hydroxy-2-methoxyanthracene-9,10-dione] | 52.1 µg/mL (≈ 205 µM) | 83 µg/mL (≈ 327 µM) | 8.88 µg/mL (≈ 34.9 µM) | 67 µg/mL (≈ 264 µM) | –
O=C1c2ccccc2C(=O)c2cc(O)ccc21 [2-hydroxyanthraquinone] | – | – | – | – | induction of apoptosis [4]: resulting in apoptosis via inhibiting antiapoptotic pathways; inhibitory activity against protein tyrosine kinases [5]: exhibited inhibitory activity; effect on cell growth [6]: arrested the growth
O=C1c2ccccc2C(=O)c2c(O)cc(O)cc21 [xanthopurpurin] | – | – | – | – | selective toxicity [7]: high selective toxicity toward breast and skin cancer cells at lower concentrations without inducing toxicity toward normal cells
CC(=O)Oc1ccc2c(c1O)C(=O)c1ccccc1C2=O [alizarin-2-acetate, 9,10-Dihydro-1-hydroxy-9,10-dioxoanthracen-2-yl Acetate] | 120 µg/mL | 157 µg/mL | ≥ 50 µg/mL | 151 µg/mL | –
O=C1c2ccccc2C(=O)c2c(O)c(O)cc(O)c21 [purpurin] | 148 µg/mL (≈ 577 µM) | 244 µg/mL (≈ 954 µM) | 179 µg/mL (≈ 700 µM) | 201 µg/mL (≈ 783 µM) | –
CC(=O)Oc1ccc2c(c1OC(C)=O)C(=O)c1ccccc1C2=O [alizarin-1,2-diacetate, 1,2-Diacetoxyanthraquinone] | 135 µg/mL (≈ 416 µM) | 127 µg/mL (≈ 391 µM) | ≥ 50 µg/mL | 142 µg/mL (≈ 437 µM) | –
O=C1c2ccccc2C(=O)c2c1ccc(O)c2O [alizarin] | 66.9 µg/mL (≈ 279 µM) | 52.6 µg/mL (≈ 219 µM) | 99.4 µg/mL (≈ 414 µM) | 111 µg/mL (≈ 462 µM) | effect on cell growth (pancreatic cancer cells): prevented pancreatic cancer cells from growing; effect on breast and bone cancers (breast and bone cancers): impaired both breast and bone cancers by inducing cell cycle arrest in the S phase and inhibiting ERK phosphorylation
COc1cccc2c1C(=O)c1c(O)c3c(c(O)c1C2=O)C[C@@](O)(C(=O)CO)C[C@@H]3O[C@H]1C[C@H](N)[C@H](O)[C@H](C)O1 [Doxorubicin, reference compound] | 2.17 µg/mL (≈ 3.99 µM) | 7.05 µg/mL (≈ 13 µM) | 2.48 µg/mL (≈ 4.56 µM) | – | –
